From ChEMBL document CHEMBL3232764, “Influence of the adamantyl moiety on the activity of biphenylacrylohydroxamic acid-based HDAC inhibitors” (Eur J Med Chem, 2014)

Experiments:
Histone deacetylase 2 = Histone deacetylase 2 (Homo sapiens, UniProt Q92769); format: cell-based, HeLa
cells = format: functional, cell-based; details: Homo sapiens, NCI-H460, 72 h
HCT-116 = test: Antiproliferative activity against human HCT116 cells assessed as growth inhibition after 72 hrs; format: functional, cell-based; details: HCT-116, 72 h
Summary of the method: (§1)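 Log-phase cells seeded in duplicate in 6-well plates; drug added 24 h after seeding. Cells harvested 72 h after drug exposure and counted with a cell counter. IC50 = drug concentration giving 50% reduction in cell number versus untreated control.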

IGROV-1 = test: Antiproliferative activity against human IGROV1 cells assessed as growth inhibition after 72 hrs; format: functional, cell-based; details: IGROV-1, 72 h
Summary of the method: as §1

[1] = Antiproliferative activity against p53 defective cis-platinum-resistant human IGROV1/Pt1 cells assessed as growth inhibition after 72 hrs; format: functional, cell-based; details: IGROV-1/Pt1, 72 h
Summary of the method: as §1

Histone deacetylase 1 = Histone deacetylase 1 (Homo sapiens, UniProt Q13547); test: Inhibition of human HDAC1 using fluorogenic tetrapeptide RHKKAc as substrate
Histone deacetylase 1, sequence (Q13547 whole entry): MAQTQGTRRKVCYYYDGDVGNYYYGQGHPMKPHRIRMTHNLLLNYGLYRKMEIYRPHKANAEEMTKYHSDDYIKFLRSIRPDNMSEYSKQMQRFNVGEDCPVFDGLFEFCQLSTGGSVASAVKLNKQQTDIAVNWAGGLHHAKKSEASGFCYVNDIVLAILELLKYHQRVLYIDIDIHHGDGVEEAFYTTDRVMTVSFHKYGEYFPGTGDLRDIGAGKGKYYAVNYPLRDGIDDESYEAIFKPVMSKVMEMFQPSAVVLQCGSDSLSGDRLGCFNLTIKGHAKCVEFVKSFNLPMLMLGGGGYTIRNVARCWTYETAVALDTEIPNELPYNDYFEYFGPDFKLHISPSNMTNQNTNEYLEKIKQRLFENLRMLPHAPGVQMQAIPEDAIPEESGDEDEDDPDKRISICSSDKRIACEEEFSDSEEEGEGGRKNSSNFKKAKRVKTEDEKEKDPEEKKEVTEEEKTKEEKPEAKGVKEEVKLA

Histone deacetylase 3 = Histone deacetylase 3 (Homo sapiens, UniProt O15379)
Histone deacetylase 3, sequence (O15379 whole entry): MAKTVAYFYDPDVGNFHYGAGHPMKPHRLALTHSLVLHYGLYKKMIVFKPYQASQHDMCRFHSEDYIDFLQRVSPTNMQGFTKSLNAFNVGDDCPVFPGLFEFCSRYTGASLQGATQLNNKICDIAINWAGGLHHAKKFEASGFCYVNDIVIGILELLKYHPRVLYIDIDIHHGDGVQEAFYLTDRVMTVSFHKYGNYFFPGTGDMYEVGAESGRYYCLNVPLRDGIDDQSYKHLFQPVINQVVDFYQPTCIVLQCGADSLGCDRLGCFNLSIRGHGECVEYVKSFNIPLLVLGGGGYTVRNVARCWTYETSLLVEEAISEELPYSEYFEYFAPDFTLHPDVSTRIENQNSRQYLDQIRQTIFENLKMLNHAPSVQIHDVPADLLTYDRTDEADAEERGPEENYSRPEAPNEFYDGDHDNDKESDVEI

Histone deacetylase 4 = Histone deacetylase 4 (Homo sapiens, UniProt P56524); test: Inhibition of human HDAC4 using fluorogenic tetrapeptide RHKKAc as substrate
Histone deacetylase 4, sequence (P56524 whole entry): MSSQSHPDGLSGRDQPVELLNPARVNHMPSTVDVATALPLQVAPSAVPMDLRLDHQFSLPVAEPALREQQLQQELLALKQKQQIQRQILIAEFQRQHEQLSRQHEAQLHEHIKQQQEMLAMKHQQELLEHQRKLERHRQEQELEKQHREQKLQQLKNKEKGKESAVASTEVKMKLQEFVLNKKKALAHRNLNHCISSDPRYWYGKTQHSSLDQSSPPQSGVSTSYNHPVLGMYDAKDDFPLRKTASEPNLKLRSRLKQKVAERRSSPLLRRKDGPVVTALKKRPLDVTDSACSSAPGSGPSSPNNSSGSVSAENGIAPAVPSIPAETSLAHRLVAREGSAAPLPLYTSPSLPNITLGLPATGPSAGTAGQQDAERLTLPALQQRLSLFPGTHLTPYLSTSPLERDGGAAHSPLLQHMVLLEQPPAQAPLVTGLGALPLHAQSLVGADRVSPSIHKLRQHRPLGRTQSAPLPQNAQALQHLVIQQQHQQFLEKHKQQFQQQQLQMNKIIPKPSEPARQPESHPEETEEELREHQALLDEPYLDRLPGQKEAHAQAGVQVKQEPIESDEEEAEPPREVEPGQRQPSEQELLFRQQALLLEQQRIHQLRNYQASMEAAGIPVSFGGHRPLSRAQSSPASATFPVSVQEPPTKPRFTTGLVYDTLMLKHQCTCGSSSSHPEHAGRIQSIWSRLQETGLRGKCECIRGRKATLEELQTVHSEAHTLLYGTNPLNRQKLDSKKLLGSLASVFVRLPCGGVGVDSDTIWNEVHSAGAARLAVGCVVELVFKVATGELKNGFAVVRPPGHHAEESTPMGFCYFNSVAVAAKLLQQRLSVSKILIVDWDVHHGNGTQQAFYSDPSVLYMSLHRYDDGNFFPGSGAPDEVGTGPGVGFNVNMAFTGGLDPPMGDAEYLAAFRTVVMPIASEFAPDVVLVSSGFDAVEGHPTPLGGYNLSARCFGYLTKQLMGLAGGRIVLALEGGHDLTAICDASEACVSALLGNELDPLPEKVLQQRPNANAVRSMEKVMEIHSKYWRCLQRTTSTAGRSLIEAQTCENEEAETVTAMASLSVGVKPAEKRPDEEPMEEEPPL

Histone deacetylase 5 = Histone deacetylase 5 (Homo sapiens, UniProt Q9UQL6); test: Inhibition of human HDAC5 using fluorogenic tetrapeptide RHKKAc as substrate
Histone deacetylase 5, sequence (Q9UQL6 whole entry): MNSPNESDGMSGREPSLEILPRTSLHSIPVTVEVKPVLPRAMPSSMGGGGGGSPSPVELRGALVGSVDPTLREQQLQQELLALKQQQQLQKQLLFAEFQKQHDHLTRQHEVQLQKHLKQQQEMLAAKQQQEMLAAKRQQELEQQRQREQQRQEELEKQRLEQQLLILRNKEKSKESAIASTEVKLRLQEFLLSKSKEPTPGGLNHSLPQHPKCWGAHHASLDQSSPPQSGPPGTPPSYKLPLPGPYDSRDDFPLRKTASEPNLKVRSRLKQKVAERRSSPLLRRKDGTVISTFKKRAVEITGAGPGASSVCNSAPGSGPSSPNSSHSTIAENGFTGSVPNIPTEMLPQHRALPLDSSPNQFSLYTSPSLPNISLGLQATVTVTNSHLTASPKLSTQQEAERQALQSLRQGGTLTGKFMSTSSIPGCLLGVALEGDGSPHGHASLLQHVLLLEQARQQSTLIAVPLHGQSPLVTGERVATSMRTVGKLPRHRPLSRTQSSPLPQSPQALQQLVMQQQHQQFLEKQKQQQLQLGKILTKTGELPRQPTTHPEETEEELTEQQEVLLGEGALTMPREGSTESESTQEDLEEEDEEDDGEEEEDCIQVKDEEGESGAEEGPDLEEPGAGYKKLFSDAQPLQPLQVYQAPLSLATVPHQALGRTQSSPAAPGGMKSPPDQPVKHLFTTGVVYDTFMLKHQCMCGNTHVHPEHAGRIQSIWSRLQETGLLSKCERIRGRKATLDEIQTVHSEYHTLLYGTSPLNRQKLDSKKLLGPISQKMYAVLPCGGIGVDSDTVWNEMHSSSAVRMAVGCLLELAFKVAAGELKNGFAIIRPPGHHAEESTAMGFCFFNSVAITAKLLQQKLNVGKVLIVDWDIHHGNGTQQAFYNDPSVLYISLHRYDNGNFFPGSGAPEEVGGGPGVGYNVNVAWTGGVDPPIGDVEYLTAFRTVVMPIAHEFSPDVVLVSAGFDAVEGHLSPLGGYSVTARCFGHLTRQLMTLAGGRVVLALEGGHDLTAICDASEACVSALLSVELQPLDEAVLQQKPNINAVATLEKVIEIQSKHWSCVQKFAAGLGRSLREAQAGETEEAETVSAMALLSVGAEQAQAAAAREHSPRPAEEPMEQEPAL

[2] = target: T1, Protein deacetylase HDAC6 (Homo sapiens, UniProt Q9UBN7); test: Inhibition of human HDAC6 using fluorogenic tetrapeptide RHKKAc as substrate
T1 sequence (Q9UBN7 whole entry): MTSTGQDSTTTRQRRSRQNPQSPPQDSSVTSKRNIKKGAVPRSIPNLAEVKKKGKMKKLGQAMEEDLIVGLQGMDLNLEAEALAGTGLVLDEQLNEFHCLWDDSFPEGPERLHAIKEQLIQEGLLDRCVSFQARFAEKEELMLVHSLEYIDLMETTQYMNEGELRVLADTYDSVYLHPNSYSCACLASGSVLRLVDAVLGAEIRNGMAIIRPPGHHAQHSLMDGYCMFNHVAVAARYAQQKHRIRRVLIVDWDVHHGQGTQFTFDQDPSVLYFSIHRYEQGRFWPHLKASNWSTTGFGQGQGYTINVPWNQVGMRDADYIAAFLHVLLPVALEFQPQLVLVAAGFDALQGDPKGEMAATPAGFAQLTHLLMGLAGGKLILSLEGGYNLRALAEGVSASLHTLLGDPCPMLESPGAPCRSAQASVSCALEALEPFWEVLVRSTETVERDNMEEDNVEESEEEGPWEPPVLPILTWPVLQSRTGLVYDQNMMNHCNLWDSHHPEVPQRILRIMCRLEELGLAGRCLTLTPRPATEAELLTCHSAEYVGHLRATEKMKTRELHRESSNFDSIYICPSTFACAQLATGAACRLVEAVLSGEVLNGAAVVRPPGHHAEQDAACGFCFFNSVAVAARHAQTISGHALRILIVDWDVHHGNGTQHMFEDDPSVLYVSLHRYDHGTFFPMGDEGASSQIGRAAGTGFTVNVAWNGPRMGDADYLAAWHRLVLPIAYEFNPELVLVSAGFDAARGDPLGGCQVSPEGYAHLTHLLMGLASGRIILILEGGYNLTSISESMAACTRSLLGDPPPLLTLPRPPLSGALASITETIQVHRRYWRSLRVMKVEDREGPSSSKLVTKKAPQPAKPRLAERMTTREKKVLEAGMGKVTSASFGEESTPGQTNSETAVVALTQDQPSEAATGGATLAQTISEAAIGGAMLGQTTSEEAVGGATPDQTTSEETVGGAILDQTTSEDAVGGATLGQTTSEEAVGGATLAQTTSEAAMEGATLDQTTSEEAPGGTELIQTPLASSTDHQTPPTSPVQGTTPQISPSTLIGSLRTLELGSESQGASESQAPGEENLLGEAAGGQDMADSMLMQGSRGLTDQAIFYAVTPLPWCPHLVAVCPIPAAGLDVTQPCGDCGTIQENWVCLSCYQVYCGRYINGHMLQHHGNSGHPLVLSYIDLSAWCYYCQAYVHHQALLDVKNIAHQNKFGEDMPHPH

Histone deacetylase 8 = target: T2, Histone deacetylase 8 (Homo sapiens, UniProt Q9BY41); test: Inhibition of human HDAC8 using fluorogenic tetrapeptide RHKKAc as substrate
T2 sequence (Q9BY41 whole entry): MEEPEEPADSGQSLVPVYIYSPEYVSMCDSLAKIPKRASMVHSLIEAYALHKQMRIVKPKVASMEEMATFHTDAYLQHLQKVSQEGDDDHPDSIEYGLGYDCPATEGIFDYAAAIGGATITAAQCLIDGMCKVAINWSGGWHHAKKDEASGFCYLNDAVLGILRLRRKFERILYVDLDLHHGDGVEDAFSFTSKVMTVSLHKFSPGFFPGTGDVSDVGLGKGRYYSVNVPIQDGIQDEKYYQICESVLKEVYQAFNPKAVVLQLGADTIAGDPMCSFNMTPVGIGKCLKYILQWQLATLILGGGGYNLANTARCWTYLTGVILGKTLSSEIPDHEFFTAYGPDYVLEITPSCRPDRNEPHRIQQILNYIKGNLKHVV

Histone deacetylase 9 = Histone deacetylase 9 (Homo sapiens, UniProt Q9UKV0); test: Inhibition of human HDAC9 using fluorogenic tetrapeptide RHKKAc as substrate
Histone deacetylase 9, sequence (Q9UKV0 whole entry): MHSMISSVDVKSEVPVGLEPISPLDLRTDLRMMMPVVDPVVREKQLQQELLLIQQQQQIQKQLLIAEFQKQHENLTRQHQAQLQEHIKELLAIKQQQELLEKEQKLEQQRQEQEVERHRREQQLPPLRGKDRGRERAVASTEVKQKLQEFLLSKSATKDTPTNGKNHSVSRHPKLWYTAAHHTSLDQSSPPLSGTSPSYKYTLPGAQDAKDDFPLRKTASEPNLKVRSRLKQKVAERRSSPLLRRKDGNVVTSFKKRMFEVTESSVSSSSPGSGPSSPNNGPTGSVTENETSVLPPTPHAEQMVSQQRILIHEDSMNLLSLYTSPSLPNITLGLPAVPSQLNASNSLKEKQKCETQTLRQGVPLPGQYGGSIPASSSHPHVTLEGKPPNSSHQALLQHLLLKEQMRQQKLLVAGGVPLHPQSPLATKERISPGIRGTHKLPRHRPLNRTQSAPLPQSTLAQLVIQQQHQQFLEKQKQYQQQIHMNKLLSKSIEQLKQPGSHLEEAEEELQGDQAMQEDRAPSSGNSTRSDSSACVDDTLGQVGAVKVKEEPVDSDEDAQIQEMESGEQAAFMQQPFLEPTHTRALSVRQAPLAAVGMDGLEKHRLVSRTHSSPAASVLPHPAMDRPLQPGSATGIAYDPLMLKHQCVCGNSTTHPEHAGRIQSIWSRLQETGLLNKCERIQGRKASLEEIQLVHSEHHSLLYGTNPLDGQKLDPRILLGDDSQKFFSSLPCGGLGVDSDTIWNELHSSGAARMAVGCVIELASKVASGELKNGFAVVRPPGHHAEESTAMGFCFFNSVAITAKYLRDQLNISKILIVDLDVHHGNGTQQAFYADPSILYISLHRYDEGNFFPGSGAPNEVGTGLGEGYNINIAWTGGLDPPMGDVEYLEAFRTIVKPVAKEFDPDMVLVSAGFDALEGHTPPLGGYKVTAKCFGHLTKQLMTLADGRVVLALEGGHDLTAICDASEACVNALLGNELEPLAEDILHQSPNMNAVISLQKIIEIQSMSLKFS

[3] = target: T3, Polyamine deacetylase HDAC10 (Homo sapiens, UniProt Q969S8); test: Inhibition of human HDAC10 using fluorogenic tetrapeptide RHKKAc as substrate
T3 sequence (Q969S8 whole entry): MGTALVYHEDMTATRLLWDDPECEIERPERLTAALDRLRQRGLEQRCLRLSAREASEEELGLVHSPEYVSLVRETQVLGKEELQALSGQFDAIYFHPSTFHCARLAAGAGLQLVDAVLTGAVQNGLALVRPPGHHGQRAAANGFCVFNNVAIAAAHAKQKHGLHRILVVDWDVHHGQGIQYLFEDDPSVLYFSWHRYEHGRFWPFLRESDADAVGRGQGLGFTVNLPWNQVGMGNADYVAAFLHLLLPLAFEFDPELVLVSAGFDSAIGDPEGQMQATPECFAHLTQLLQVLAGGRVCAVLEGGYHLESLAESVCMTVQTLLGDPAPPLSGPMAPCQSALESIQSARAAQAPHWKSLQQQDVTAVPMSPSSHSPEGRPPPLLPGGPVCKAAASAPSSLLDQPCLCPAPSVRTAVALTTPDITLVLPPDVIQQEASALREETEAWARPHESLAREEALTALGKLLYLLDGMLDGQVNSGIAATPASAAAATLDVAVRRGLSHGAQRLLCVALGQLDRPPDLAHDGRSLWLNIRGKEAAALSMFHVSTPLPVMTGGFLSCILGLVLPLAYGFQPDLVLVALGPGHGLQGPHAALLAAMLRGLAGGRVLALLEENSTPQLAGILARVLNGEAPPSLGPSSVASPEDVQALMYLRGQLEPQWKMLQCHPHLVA

Histone deacetylase 11 = target: T4, Histone deacetylase 11 (Homo sapiens, UniProt Q96DB2); test: Inhibition of human HDAC11 using fluorogenic tetrapeptide RHKKAc as substrate
T4 sequence (Q96DB2 whole entry): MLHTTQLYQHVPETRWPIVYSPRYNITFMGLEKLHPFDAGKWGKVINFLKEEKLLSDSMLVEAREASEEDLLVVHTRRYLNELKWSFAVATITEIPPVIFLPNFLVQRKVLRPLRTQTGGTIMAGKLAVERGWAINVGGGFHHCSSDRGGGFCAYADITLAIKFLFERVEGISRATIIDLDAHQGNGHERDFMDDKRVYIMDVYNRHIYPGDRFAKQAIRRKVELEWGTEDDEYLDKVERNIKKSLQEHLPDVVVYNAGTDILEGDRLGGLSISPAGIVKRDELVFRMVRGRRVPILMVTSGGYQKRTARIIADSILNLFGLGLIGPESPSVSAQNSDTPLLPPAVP

Histone deacetylase 2, sequence (Q92769 whole entry): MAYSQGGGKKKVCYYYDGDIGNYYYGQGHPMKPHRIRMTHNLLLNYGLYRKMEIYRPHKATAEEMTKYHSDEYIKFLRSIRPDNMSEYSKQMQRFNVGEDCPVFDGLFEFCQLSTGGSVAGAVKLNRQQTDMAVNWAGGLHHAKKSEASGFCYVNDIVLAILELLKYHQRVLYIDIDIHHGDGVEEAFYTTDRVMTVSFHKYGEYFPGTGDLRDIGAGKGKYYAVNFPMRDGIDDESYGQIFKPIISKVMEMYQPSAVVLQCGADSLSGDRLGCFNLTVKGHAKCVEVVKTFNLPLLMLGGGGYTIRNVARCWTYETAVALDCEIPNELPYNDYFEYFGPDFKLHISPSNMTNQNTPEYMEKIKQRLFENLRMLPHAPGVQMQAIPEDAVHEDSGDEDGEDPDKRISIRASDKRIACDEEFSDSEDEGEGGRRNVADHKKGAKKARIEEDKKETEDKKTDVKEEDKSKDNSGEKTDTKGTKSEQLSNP

IC50 (Histone deacetylase 2)	IC50 (cells)	IC50 (HCT-116)	IC50 (Histone deacetylase 1)	IC50 (Histone deacetylase 3)	IC50 (Histone deacetylase 4)	IC50 (Histone deacetylase 5)	IC50 [2]	IC50 (Histone deacetylase 8)	IC50 (Histone deacetylase 9)	IC50 [3]	IC50 (Histone deacetylase 11)	SMILES	IC50 (IGROV-1)	IC50 [1]
> 10 µM	> 10 µM	10.3 µM	–	–	–	–	–	–	–	–	–	O=C(/C=C/c1ccc(-c2cccc(C34CC5CC(CC(C5)C3)C4)c2)cc1)NO	1.23 µM	5.7 µM
2.64 µM	0.83 µM	0.58 µM	> 100 µM	55.6 µM	61.4 µM	78.4 µM	2.8 µM	6.96 µM	41.4 µM	> 100 µM	57.2 µM	O=C(/C=C/c1ccc(-c2ccc(O)c(C34CC5CC(CC(C5)C3)C4)c2)cc1)NO	1.1 µM	1.3 µM
–	–	–	–	–	–	–	–	–	–	–	–	O=C(/C=C/c1ccc(-c2ccccc2)cc1)NO	–	4.3 µM
–	1 µM	2.55 µM	–	–	–	–	–	–	–	–	–	O=C(/C=C/c1ccc(-c2cc3c(c(C45CC6CC(CC(C6)C4)C5)c2)OCCO3)cc1)NO	1.2 µM	0.8 µM
–	1 µM	0.7 µM	–	–	–	–	–	–	–	–	–	O=C(NO)c1ccc2cc(-c3ccc(O)c(C45CC6CC(CC(C6)C4)C5)c3)ccc2c1	0.65 µM	1.1 µM
–	–	–	5.51 µM	4.57 µM	17.1 µM	11.2 µM	0.0418 µM	0.162 µM	8.92 µM	11 µM	5.01 µM	O=C(/C=C/c1ccc(-c2ccc(O)cc2)cc1)NO	–	–
